In experiment [1] the target is Cannabinoid receptor 1 (Homo sapiens, UniProt P21554). The experiment can be described thus: Agonist activity at human CB1 receptor expressed in CHO cells coexpressing Galpha16 assessed as reduction in forsklin-induced cAMP production incubated for 30 mins by cAMP Hunter assay based […] analysis. It counts as cell-based. An outline of the steps: (§1)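 CHO cells expressing human CB1 or CB2 with Gα16, seeded overnight at 37 °C. Test compounds in stimulation buffer with 1 mM IBMX, 0.25% BSA and forskolin, 30 min at 37 °C. Cells lysed, cAMP read by enzyme fragment complementation chemiluminescence kit. Triplicate per dilution. Efficacy relative to CP-55940 reference run twice per plate. EC50 from means.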
(Cyclic AMP is a second messenger, typically raised through Gs and lowered through Gi signalling.)

The target in experiment [2] is Cannabinoid receptor 2 (Homo sapiens, UniProt P34972). Description: Agonist activity at human CB2 receptor expressed in CHO cells coexpressing Galpha16 assessed as reduction in forsklin-induced cAMP production incubated for 30 mins by cAMP Hunter assay based […] analysis. It counts as functional, cell-based. The gist of the method:
as §1

A short description of experiment [3]: Selectivity ratio of EC50 for human CB1 receptor expressed in CHO cells coexpressing Galpha16 to EC50 for human CB2 receptor expressed in CHO cells coexpressing Galpha16. An outline of the steps:
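Ratio of EC50 values from the CB1 and CB2 cAMP assays in CHO-Gα16 cells: 30 min compound exposure at 37 °C with 1 mM IBMX and forskolin, chemiluminescent cAMP read-out, triplicates.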

Cannabinoid receptor 2, sequence (P34972 whole entry): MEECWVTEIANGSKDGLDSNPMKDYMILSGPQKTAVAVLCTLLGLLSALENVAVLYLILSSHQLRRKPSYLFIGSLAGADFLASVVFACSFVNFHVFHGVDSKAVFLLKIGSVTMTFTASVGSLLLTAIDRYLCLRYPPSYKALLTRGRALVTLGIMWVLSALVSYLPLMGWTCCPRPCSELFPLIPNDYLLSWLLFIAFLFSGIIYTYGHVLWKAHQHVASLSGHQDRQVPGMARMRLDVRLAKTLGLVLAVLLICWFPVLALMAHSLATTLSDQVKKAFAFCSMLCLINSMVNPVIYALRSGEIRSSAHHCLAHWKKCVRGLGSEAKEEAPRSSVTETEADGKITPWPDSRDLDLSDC
Cannabinoid receptor 1, sequence (P21554 whole entry, the tested form may be a part): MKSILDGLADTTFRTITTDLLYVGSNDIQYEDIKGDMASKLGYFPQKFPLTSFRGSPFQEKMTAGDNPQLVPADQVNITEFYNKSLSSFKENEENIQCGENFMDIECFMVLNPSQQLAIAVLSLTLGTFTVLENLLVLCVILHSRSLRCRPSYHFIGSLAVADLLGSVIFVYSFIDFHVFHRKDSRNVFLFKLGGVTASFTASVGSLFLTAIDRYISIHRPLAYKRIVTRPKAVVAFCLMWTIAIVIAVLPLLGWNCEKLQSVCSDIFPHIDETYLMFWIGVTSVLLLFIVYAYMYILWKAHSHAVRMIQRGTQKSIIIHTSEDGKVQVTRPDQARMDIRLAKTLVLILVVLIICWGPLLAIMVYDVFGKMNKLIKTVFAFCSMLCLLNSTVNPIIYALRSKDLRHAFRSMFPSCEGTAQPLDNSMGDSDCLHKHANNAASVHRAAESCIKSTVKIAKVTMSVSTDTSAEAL

Turning to `Cc1c(CCN2CCOCC2)c2cc(Br)ccc2n1CC(=O)NCc1ccc2c(c1)OCO2`, the EC50 entry in experiment [1] (cho) and in experiment [2] (cho) was “Not Active” each time.
In the case of `Cc1c(CC(=O)NCc2ccc3c(c2)OCO3)c2cc(Cl)ccc2n1CCN1CCOCC1`, the EC50 entry in experiment [1] (cho) and in experiment [2] (cho) was “Not Active” in each case.
`Cc1c(CCN2CCOCC2)c2cc(Cl)ccc2n1CC(=O)N1CCCC1`: the EC50 entry in experiment [1] (cho) and in experiment [2] (cho) was “Not Active” throughout.
Take `Cc1c(CC(=O)NC2CCCC2)c2cc(Cl)ccc2n1CCN1CCOCC1`: the half-maximal effective concentration (EC50) result was “Not Active” in experiment [1] (cho) and 2.7 µM in experiment [2] (read-out: EC50).
For `Cc1c(CC(=O)NC2CCCC2)c2cc(F)ccc2n1CCN1CCOCC1`, in experiment [3], the “Ratio EC50” value is given as greater than 1000. Further, the values for the EC50 entry in experiment [1] (cho) and in experiment [2] (read-out: EC50) were “Not Active” and 0.476 µM, respectively.
Consider `Cc1c(CC(=O)NC2CCCCC2)c2cc(F)ccc2n1CCN1CCOCC1`, for which the results for the EC50 entry in experiment [1] (cho) and in experiment [2] (read-out: EC50) were “Not Active” and greater than 100 µM, respectively.
Consider `COc1ccc2c(c1)c(CC(=O)NCC1CC1)c(C)n2CCN1CCOCC1`, for which the EC50 result in experiment [1] (cho) and in experiment [2] (cho) was “Not Active” in each case.
With `COc1ccc2c(c1)c(CC(=O)N1CCCCC1)c(C)n2CCN1CCOCC1`, the values for the EC50 result in experiment [1] (cho) and in experiment [2] (read-out: EC50) were “Not Active” and greater than 100 µM, respectively.
As for `Cc1c(CCN2CCOCC2)c2cc(Br)ccc2n1CC(=O)N1CCCC1`, the EC50 result in experiment [1] (cho) and in experiment [2] (cho) was “Not Active” in each case.
Turning to `Cc1c(CCN2CCOCC2)c2cc(F)ccc2n1CC(=O)NC1CC1`, the EC50 entry in experiment [1] (cho) was “Not Active”; in experiment [2] (read-out: EC50), 3.9 µM.
As to `COc1ccc2c(c1)c(CCN1CCOCC1)c(C)n2CC(=O)NC1CCCCC1`, the EC50 result in experiment [1] (cho) is “Not Active”; in experiment [2] (read-out: EC50) it was 11.6 µM.
Regarding `Cc1c(CCN2CCOCC2)c2cc(Cl)ccc2n1CC(=O)NC1CC1`, the EC50 entry in experiment [1] (cho) is “Not Active”; in experiment [2] (read-out: EC50), 5.3 µM.
On to `Cc1c(CC(=O)N2CCCCC2)c2cc(Cl)ccc2n1CCN1CCOCC1`, for which the EC50 result in experiment [1] (cho) and in experiment [2] (cho) was “Not Active” in each case.
For `Cc1c(CCN2CCOCC2)c2cc(Br)ccc2n1CC(=O)NC1CCCC1`, the results for the EC50 result in experiment [1] (cho) and in experiment [2] (read-out: EC50) were “Not Active” and 20.2 µM, respectively.
With `COc1ccc2c(c1)c(CCN1CCOCC1)c(C)n2CC(=O)NC1CCCC1`, the EC50 result is “Not Active” in experiment [1] (cho) and 5.6 µM in experiment [2] (read-out: EC50).
With `Cc1c(CCN2CCOCC2)c2cc(Cl)ccc2n1CC(=O)NCc1ccc2c(c1)OCO2`, the EC50 result in experiment [1] (cho) and in experiment [2] (cho) was “Not Active” each time.
Regarding `Cc1c(CC(=O)NC2CC2)c2cc(Cl)ccc2n1CCN1CCOCC1`, the half-maximal effective concentration (EC50) result in experiment [1] (cho) was “Not Active”; in experiment [2] (read-out: EC50), 1.2 µM.
On to `Cc1c(CCN2CCOCC2)c2cc(Br)ccc2n1CC(=O)N1CCCCC1`, for which the EC50 entry in experiment [1] (cho) and in experiment [2] (cho) was “Not Active” in each case.
As for `COc1ccc2c(c1)c(CC(=O)NC1CCCCC1)c(C)n2CCN1CCOCC1`, the EC50 entry in experiment [1] (cho) was “Not Active”; in experiment [2] (read-out: EC50) it was greater than 100 µM.
Turning to `Cc1c(CCN2CCOCC2)c2cc(Br)ccc2n1CC(=O)NC1CCCCC1`, the EC50 result in experiment [1] (cho) and in experiment [2] (cho) was “Not Active” each time.
On to `Cc1c(CCN2CCOCC2)c2cc(Cl)ccc2n1C(=O)c1cccc(Cl)c1Cl`, for which, in experiment [3], the “Ratio EC50” value was greater than 1000. Moreover, the EC50 in experiment [1] (read-out: EC50) was determined as 79.8 µM; in experiment [2] (read-out: EC50), 0.117 µM.
Regarding `COc1ccc2c(c1)c(CC(=O)NCc1ccc3c(c1)OCO3)c(C)n2CCN1CCOCC1`, the EC50 result in experiment [1] (cho) and in experiment [2] (cho) was “Not Active” each time.
In the case of `COc1ccc2c(c1)c(CCN1CCOCC1)c(C)n2CC(=O)NCc1ccc2c(c1)OCO2`, the EC50 result in experiment [1] (cho) is “Not Active”; in experiment [2] (read-out: EC50), 28.1 µM.
`COc1ccc2c(c1)c(CCN1CCOCC1)c(C)n2C(=O)N1CCCC1`: the EC50 result in experiment [1] (cho) is “Not Active”; in experiment [2] (read-out: EC50), 26.4 µM.
For `COc1ccc2c(c1)c(CC(=O)NC1CC1)c(C)n2CCN1CCOCC1`, the EC50 entry in experiment [1] (cho) and in experiment [2] (cho) was “Not Active” throughout.
`COc1ccc2c(c1)c(CC(=O)NC1CCCC1)c(C)n2CCN1CCOCC1`: the EC50 result in experiment [1] (cho) and in experiment [2] (cho) was “Not Active” each time.
For the compound `Cc1c(CC(=O)NCC2CC2)c2cc(F)ccc2n1CCN1CCOCC1`, the EC50 entry is “Not Active” in experiment [1] (cho) and 3.1 µM in experiment [2] (read-out: EC50).
Turning to `Cc1c(CC(=O)N2CCCC2)c2cc(Cl)ccc2n1CCN1CCOCC1`, the EC50 result in experiment [1] (cho) and in experiment [2] (cho) was “Not Active” throughout.
Turning to `Cc1c(CCN2CCOCC2)c2cc(F)ccc2n1CC(=O)NCc1ccc2c(c1)OCO2`, the EC50 result in experiment [1] (cho) and in experiment [2] (cho) was “Not Active” in each case.
On to `COc1ccc2c(c1)c(CCN1CCOCC1)c(C)n2CC(=O)N1CCCCC1`, for which the figures for the EC50 result in experiment [1] (cho) and in experiment [2] (read-out: EC50) were “Not Active” and 41.9 µM, respectively.
Take `Cc1c(CCN2CCOCC2)c2cc(F)ccc2n1CC(=O)N1CCCCC1`: the EC50 entry in experiment [1] (cho) and in experiment [2] (cho) was “Not Active” throughout.
With `Cc1c(CCN2CCOCC2)c2cc(Br)ccc2n1CC(=O)NCC1CC1`, the EC50 result in experiment [1] (cho) was “Not Active”; in experiment [2] (read-out: EC50), 5.4 µM.
For the compound `COc1ccc2c(c1)c(CCN1CCOCC1)c(C)n2CC(=O)N1CCCC1`, the EC50 entry was “Not Active” in experiment [1] (cho) and greater than 100 µM in experiment [2] (read-out: EC50).
Take `Cc1c(CCN2CCOCC2)c2cc(Cl)ccc2n1CC(=O)NC1CCCC1`: the EC50 entry is “Not Active” in experiment [1] (cho) and 16.1 µM in experiment [2] (read-out: EC50).
Turning to `Cc1c(CC(=O)NCC2CC2)c2cc(Cl)ccc2n1CCN1CCOCC1`, the “Ratio EC50” value in experiment [3] is greater than 1000. The EC50 entry is “Not Active” in experiment [1] (cho) and 0.594 µM in experiment [2] (read-out: EC50).
On to `Cc1c(CCN2CCOCC2)c2cc(F)ccc2n1CC(=O)N1CCCC1`, for which the EC50 result in experiment [1] (cho) and in experiment [2] (cho) was “Not Active” each time.
For `Cc1c(CC(=O)NCc2ccc3c(c2)OCO3)c2cc(F)ccc2n1CCN1CCOCC1`, the EC50 entry in experiment [1] (cho) and in experiment [2] (cho) was “Not Active” throughout.
`Cc1c(CC(=O)N2CCCCC2)c2cc(F)ccc2n1CCN1CCOCC1`: the EC50 result in experiment [1] (cho) and in experiment [2] (cho) was “Not Active” in each case.
Take `Cc1c(CC(=O)NC2CC2)c2cc(F)ccc2n1CCN1CCOCC1`: the EC50 entry in experiment [1] (cho) is “Not Active”; in experiment [2] (read-out: EC50), 4.1 µM.
As to `Cc1c(CCN2CCOCC2)c2cc(F)ccc2n1CC(=O)NCC1CC1`, the figures for the EC50 entry in experiment [1] (cho) and in experiment [2] (read-out: EC50) were “Not Active” and 4.2 µM, respectively.
The matching figures for `Cc1c(CCN2CCOCC2)c2cc(Br)ccc2n1CC(=O)NC1CC1`: “Not Active” and 8.2 µM.
As to `Cc1c(CCN2CCOCC2)c2cc(Cl)ccc2n1CC(=O)N1CCCCC1`, the EC50 result in experiment [1] (cho) and in experiment [2] (cho) was “Not Active” in each case.
For the compound `COc1ccc2c(c1)c(CCN1CCOCC1)c(C)n2CC(=O)NC1CC1`, the EC50 result in experiment [1] (cho) and in experiment [2] (cho) was “Not Active” each time.
For the compound `COc1ccc2c(c1)c(CC(=O)N1CCCC1)c(C)n2CCN1CCOCC1`, the EC50 result in experiment [1] (cho) and in experiment [2] (cho) was “Not Active” throughout.
In the case of `Cc1c(CC(=O)N2CCCC2)c2cc(F)ccc2n1CCN1CCOCC1`, the EC50 result in experiment [1] (cho) and in experiment [2] (cho) was “Not Active” each time.
For the compound `Cc1c(CCN2CCOCC2)c2cc(F)ccc2n1CC(=O)NC1CCCC1`, the EC50 entry in experiment [1] (cho) was “Not Active”; in experiment [2] (read-out: EC50), 5.5 µM.
On to `Cc1c(CCN2CCOCC2)c2cc(Cl)ccc2n1C(=O)N1CCCC1`, for which the half-maximal effective concentration (EC50) result in experiment [1] (cho) and in experiment [2] (cho) was “Not Active” throughout.
For the compound `Cc1c(CCN2CCOCC2)c2cc(Cl)ccc2n1CC(=O)NC1CCCCC1`, the EC50 entry in experiment [1] (cho) and in experiment [2] (cho) was “Not Active” throughout.
Consider `Cc1c(CCN2CCOCC2)c2cc(Br)ccc2n1C(=O)c1cccc(Cl)c1Cl`, for which the “Ratio EC50” value in experiment [3] is given as greater than 1000. Further, the figures for the EC50 in experiment [1] (read-out: EC50) and in experiment [2] (read-out: EC50) were greater than 100 µM and 0.0523 µM, respectively.
In the case of `Cc1c(CCN2CCOCC2)c2cc(Br)ccc2n1C(=O)N1CCCC1`, the EC50 entry in experiment [1] (cho) and in experiment [2] (cho) was “Not Active” throughout.
In the case of `Cc1c(CC(=O)NC2CCCCC2)c2cc(Cl)ccc2n1CCN1CCOCC1`, the EC50 entry in experiment [1] (cho) is “Not Active”; in experiment [2] (read-out: EC50), greater than 100 µM.
Take `Cc1c(CCN2CCOCC2)c2cc(F)ccc2n1C(=O)N1CCCC1`: the EC50 result in experiment [1] (cho) and in experiment [2] (cho) was “Not Active” throughout.
Regarding `Cc1c(CCN2CCOCC2)c2cc(Cl)ccc2n1CC(=O)NCC1CC1`, the values for the EC50 entry in experiment [1] (cho) and in experiment [2] (read-out: EC50) were “Not Active” and 14.3 µM, respectively.
As for `COc1ccc2c(c1)c(CCN1CCOCC1)c(C)n2CC(=O)NCC1CC1`, the EC50 result is “Not Active” in experiment [1] (cho) and greater than 100 µM in experiment [2] (read-out: EC50).
For the compound `Cc1c(CCN2CCOCC2)c2cc(F)ccc2n1CC(=O)NC1CCCCC1`, the EC50 result in experiment [1] (cho) and in experiment [2] (cho) was “Not Active” in each case.

As usually defined, the EC50 is the concentration at which the effect is half-maximal.

These data come from ChEMBL document CHEMBL4373651, “Indole compounds with N-ethyl morpholine moieties as CB2 receptor agonists for anti-inflammatory management of pain: synthesis and biological evaluation” (Medchemcomm, 2019).
